Source: ChEMBL document CHEMBL3414508, “A few atoms make the difference: synthetic, CD, NMR and computational studies on antiviral and antibacterial activities of glycopeptide antibiotic aglycon derivatives” (Eur J Med Chem, 2015)
Converted amounts (≈) assume the structure as drawn.

Assays:
[1] = Cytotoxicity against MDCK cells after 72 hrs by microscopic analysis; format: cell-based, Canis lupus familiaris; details: dog
Procedure, shortened: (§1)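 Uninfected MDCK cultures were run in parallel with serial compound dilutions for 72 h at 35°C. MCC is the concentration producing minimal changes in cell morphology, judged by microscopy. […] Means of 2 to 5 independent tests.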

[2] = Cytotoxicity against MDCK cells after 72 hrs by MTS assay; format: cell-based, Canis lupus familiaris; details: dog; procedure, shortened: as §1
[3] = Antiviral activity against Influenza A virus (A/Hong Kong/7/1987(H3N2)) infected in MDCK cells assessed as reduction of virus-induced cytopathic effect after 72 hrs by microscopic analysis; format: functional, cell-based
Procedure, shortened: (§2)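 Subconfluent MDCK cultures given serial compound dilutions together with virus at MOI 0.0004 PFU/cell. Incubation 72 h at 35°C. […] Means of 2 to 5 independent tests.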

[4] = Antiviral activity against Influenza A virus (A/Hong Kong/7/1987(H3N2)) infected in MDCK cells assessed as cell viability after 72 hrs by MTS assay; format: functional, cell-based; procedure, shortened: as §2
Influenza B virus [5] = assay: Antiviral activity against Influenza B virus (B/Hong Kong/05/1972) infected in MDCK cells assessed as reduction of virus-induced cytopathic effect after 72 hrs by microscopic analysis; format: functional, cell-based; details: B/Hong Kong/05/1972, MDCK; procedure, shortened: as §2
Influenza B virus [6] = assay: Antiviral activity against Influenza B virus (B/Hong Kong/05/1972) infected in MDCK cells assessed as cell viability after 72 hrs by MTS assay; format: functional, cell-based; details: B/Hong Kong/05/1972, MDCK; procedure, shortened: as §2
Influenza A virus [7] = assay: Antiviral activity against Influenza A virus (A/Puerto Rico/8/34(H1N1)) infected in MDCK cells assessed as cell viability after 72 hrs by MTS assay; format: functional, organism-based, A/Puerto Rico/8/1934(H1N1); details: Influenza A virus, A/Puerto Rico/8/1934(H1N1), MDCK, 72 h; procedure, shortened: as §2
Influenza A virus [8] = assay: Antiviral activity against Influenza A virus (A/Puerto Rico/8/34(H1N1)) infected in MDCK cells assessed as reduction of virus-induced cytopathic effect after 72 hrs by microscopic analysis; format: functional, organism-based; details: A/Puerto Rico/8/1934(H1N1)
Procedure, shortened: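 Subconfluent MDCK cultures given serial compound dilutions together with virus at MOI 0.0004 PFU/cell. Incubation 72 h at 35°C. Means of 2 to 5 independent tests.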

Bacillus spizizenii = assay: Antibacterial activity against Bacillus subtilis ATCC 6633 by broth microdilution method; format: functional
Staphylococcus aureus [9] = assay: Antibacterial activity against methicillin-sensitive Staphylococcus aureus ATCC 29213 by broth microdilution method; format: functional
Staphylococcus aureus [10] = assay: Antibacterial activity against methicillin-resistant Staphylococcus aureus ATCC 33591 by broth microdilution method; format: functional
[11] = test system: Staphylococcus epidermidis; assay: Antibacterial activity against Staphylococcus epidermidis expressing mecA by broth microdilution method; format: functional
[12] = test system: Staphylococcus epidermidis; assay: Antibacterial activity against biofilm producing Staphylococcus epidermidis ATCC 35984 by broth microdilution method; format: functional
Enterococcus faecalis [13] = assay: Antibacterial activity against Enterococcus faecalis ATCC 29212 by broth microdilution method; format: functional
Enterococcus faecalis [14] = assay: Antibacterial activity against VanB+ Enterococcus faecalis ATCC 51299 by broth microdilution method; format: functional
Enterococcus faecalis [15] = assay: Antibacterial activity against VanA+ Enterococcus faecalis 15376 by broth microdilution method; format: functional

SMILES: COC(=O)[C@H]1NC(=O)[C@H]2NC(=O)[C@H](NC(=O)[C@@H]3NC(=O)[C@H]4NC(=O)[C@H](NC(=O)[C@H](N)c5ccc(O)c(c5)Oc5cc4cc(O)c5C)[C@H](O)c4ccc(cc4)Oc4cc3cc(c4O)Oc3ccc(cc3)[C@H]2O)c2ccc(O)c(c2)-c2c(O)cc(O)cc21
- MCC at 72 h [1]: 81 µM
- CC50 at 72 h [2]: 44 µM
- EC50 [3]: 4.6 µM
- EC50 [4]: 2.5 µM
- EC50 (Influenza B virus [5]): 5.1 µM
- EC50 (Influenza B virus [6]): 5.4 µM

SMILES: CC(=O)N[C@H]1[C@H](O[C@@H]2c3ccc(c(Cl)c3)Oc3cc4cc(c3O)Oc3ccc(cc3Cl)C[C@H]3NC(=O)[C@H](N)c5ccc(O)c(c5)Oc5cc(O)cc(c5)[C@H](NC3=O)C(=O)N[C@H]4C(=O)N[C@H]3C(=O)N[C@@H]2C(=O)N[C@H](C(=O)O)c2cc(O)cc(O)c2-c2cc3ccc2O)O[C@H](CO)[C@@H](O)[C@@H]1O
- MCC at 72 h [1]: ≥ 100 µM
- CC50 at 72 h [2]: > 100 µM
- EC50 (Influenza A virus [7]): 43 µM
- EC50 [3]: 17 µM
- EC50 [4]: 34 µM
- EC50 (Influenza B virus [5]): > 100 µM
- EC50 (Influenza B virus [6]): > 100 µM

SMILES: COC(=O)[C@H]1NC(=O)[C@H]2NC(=O)[C@H](NC(=O)[C@@H]3NC(=O)[C@H]4NC(=O)[C@H](NC(=O)[C@H](Nc5c(NCc6ccc(-c7ccccc7)cc6)c(=O)c5=O)c5ccc(O)c(c5)Oc5cc4cc(O)c5C)[C@H](O)c4ccc(cc4)Oc4cc3cc(c4O)Oc3ccc(cc3)[C@H]2O)c2ccc(O)c(c2)-c2c(O)cc(O)cc21 [listing 1 of 2 here]
- MCC at 72 h [1]: 20 µM
- CC50 at 72 h [2]: 39 µM
- EC50 (Influenza A virus [8]): 0.15 µM
- EC50 (Influenza A virus [7]): 0.21 µM
- EC50 [3]: 0.15 µM
- EC50 [4]: ≤ 0.42 µM
- EC50 (Influenza B virus [5]): 0.84 µM
- EC50 (Influenza B virus [6]): 1 µM

SMILES: COC(=O)[C@H]1NC(=O)[C@H]2NC(=O)[C@H](NC(=O)[C@@H]3NC(=O)[C@H]4NC(=O)[C@H](NC(=O)[C@H](Nc5c(NCc6ccc(-c7ccccc7)cc6)c(=O)c5=O)c5ccc(O)c(c5)Oc5cc4cc(O)c5C)[C@H](O)c4ccc(cc4)Oc4cc3cc(c4O)Oc3ccc(cc3)[C@H]2O)c2ccc(O)c(c2)-c2c(O)cc(O)cc21 [listing 2 of 2 here]
- MIC (Bacillus spizizenii): 2 µg/mL (≈ 1.39 µM)
- MIC (Staphylococcus aureus [9]): 1 µg/mL (≈ 0.697 µM)
- MIC (Staphylococcus aureus [10]): 8 µg/mL (≈ 5.57 µM)
- MIC [11]: 2 µg/mL (≈ 1.39 µM)
- MIC [12]: 2 µg/mL (≈ 1.39 µM)
- MIC (Enterococcus faecalis [13]): 1 µg/mL (≈ 0.697 µM)
- MIC (Enterococcus faecalis [14]): 8 µg/mL (≈ 5.57 µM)

SMILES: CC(=O)N[C@H]1[C@H](O[C@@H]2c3ccc(c(Cl)c3)Oc3cc4cc(c3O)Oc3ccc(cc3Cl)C[C@H]3NC(=O)[C@H](Nc5c(NCc6ccc(-c7ccccc7)cc6)c(=O)c5=O)c5ccc(O)c(c5)Oc5cc(O)cc(c5)[C@H](NC3=O)C(=O)N[C@H]4C(=O)N[C@H]3C(=O)N[C@@H]2C(=O)N[C@H](C(=O)O)c2cc(O)cc(O)c2-c2cc3ccc2O)O[C@H](CO)[C@@H](O)[C@@H]1O [listing 1 of 2 here]
- MCC at 72 h [1]: 0.8 µM
- CC50 at 72 h [2]: 6.5 µM
- EC50 (Influenza A virus [8]): > 100 µM
- EC50 (Influenza A virus [7]): > 100 µM
- EC50 [3]: > 100 µM
- EC50 [4]: > 100 µM
- EC50 (Influenza B virus [5]): > 100 µM
- EC50 (Influenza B virus [6]): > 100 µM

SMILES: CC(=O)N[C@H]1[C@H](O[C@@H]2c3ccc(c(Cl)c3)Oc3cc4cc(c3O)Oc3ccc(cc3Cl)C[C@H]3NC(=O)[C@H](Nc5c(NCc6ccc(-c7ccccc7)cc6)c(=O)c5=O)c5ccc(O)c(c5)Oc5cc(O)cc(c5)[C@H](NC3=O)C(=O)N[C@H]4C(=O)N[C@H]3C(=O)N[C@@H]2C(=O)N[C@H](C(=O)O)c2cc(O)cc(O)c2-c2cc3ccc2O)O[C@H](CO)[C@@H](O)[C@@H]1O [listing 2 of 2 here]
- MIC (Bacillus spizizenii): 4 µg/mL (≈ 2.4 µM)
- MIC (Staphylococcus aureus [9]): 1 µg/mL (≈ 0.601 µM)
- MIC (Staphylococcus aureus [10]): 4 µg/mL (≈ 2.4 µM)
- MIC [11]: 1 µg/mL (≈ 0.601 µM)
- MIC [12]: 1 µg/mL (≈ 0.601 µM)
- MIC (Enterococcus faecalis [13]): 4 µg/mL (≈ 2.4 µM)
- MIC (Enterococcus faecalis [15]): 256 µg/mL (≈ 154 µM)
- MIC (Enterococcus faecalis [14]): 8 µg/mL (≈ 4.81 µM)

SMILES: COC(=O)[C@H]1NC(=O)[C@H]2NC(=O)[C@H](NC(=O)[C@@H]3NC(=O)[C@H]4NC(=O)[C@@H](Cc5ccc(c(Cl)c5)Oc5cc3cc(c5O)Oc3ccc(cc3Cl)[C@H]2O[C@@H]2O[C@H](CO)[C@@H](O)[C@H](O)[C@H]2NC(C)=O)NC(=O)[C@H](N)c2ccc(O)c(c2)Oc2cc(O)cc4c2)c2ccc(O)c(c2)-c2c(O)cc(O)cc21
- MCC at 72 h [1]: 100 µM
- CC50 at 72 h [2]: > 100 µM
- EC50 (Influenza A virus [8]): > 100 µM
- EC50 (Influenza A virus [7]): > 100 µM
- EC50 [3]: > 100 µM
- EC50 [4]: > 100 µM
- EC50 (Influenza B virus [5]): > 100 µM
- EC50 (Influenza B virus [6]): > 100 µM

SMILES: COC(=O)[C@H]1NC(=O)[C@H]2NC(=O)[C@H](NC(=O)[C@@H]3NC(=O)[C@H]4NC(=O)[C@@H](Cc5ccc(c(Cl)c5)Oc5cc3cc(c5O)Oc3ccc(cc3Cl)[C@H]2O[C@@H]2O[C@H](CO)[C@@H](O)[C@H](O)[C@H]2NC(C)=O)NC(=O)[C@H](Nc2c(OC)c(=O)c2=O)c2ccc(O)c(c2)Oc2cc(O)cc4c2)c2ccc(O)c(c2)-c2c(O)cc(O)cc21
- MCC at 72 h [1]: 100 µM
- CC50 at 72 h [2]: > 100 µM
- EC50 (Influenza A virus [8]): > 100 µM
- EC50 (Influenza A virus [7]): > 100 µM
- EC50 [3]: > 100 µM
- EC50 [4]: > 100 µM
- EC50 (Influenza B virus [5]): > 100 µM
- EC50 (Influenza B virus [6]): > 100 µM
